Data set [1] can be described thus: Retention time at 25 mM. In kind it is ADME. To be noted: 25000 µM. The method, boiled down:
(§1)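 Reversed-phase HPLC on a C8 column (4.6 × 100 mm, 10 µm) at room temperature (22-25 °C). The mobile phase was Brij35 micelle solution in 10 mM phosphate buffer, pH 4.01, run separately at 25, 30, 35 and 40 mM Brij35. NaNO₃ served as the dead-time marker.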

Data set [2] relates to Rattus norvegicus. The data set can be described thus: Tested for antiplatelet activity in rat by conversion of the original antiplatelet activity data (%) to antiplatelet activity values at 10 umol/kg. In kind it is functional.
The nature of data set [3]: Retention time at 35 mM. In kind it is ADME. To be noted: 35000 µM. An outline of the steps:
as §1

Data set [4] in a line: Retention time at 40 mM. Type of data set: ADME. To be noted: 40000 µM. An outline of the steps:
as §1

Data set [5] in a line: Retention time at 30 mM. Type of data set: ADME. The note with it: 30000 µM. An outline of the steps: as §1
Data set [6] deals with Rattus norvegicus. The data set can be described thus: Tested for inhibitory activity on rat platelet aggregation induced by collagen measured after 1 hr of oral administration of compound (10 mg/kg) in rat. Type of data set: functional.
Data set [7] has as its system Rattus norvegicus. The data set can be described thus: Tested for inhibitory activity on rat platelet aggregation induced by collagen ex vivo measured after 1 hr of oral administration of compound (10 mg/kg) in rat. Type of data set: functional.

Take `COc1cc2c(cc1-c1nc(C)c(-c3cccnc3)[nH]1)nc(O)n2C`: the Retention time amounted to 1.375 min in data set [1], 1.345 min in data set [3], 1.331 min in data set [4] and 1.362 min in data set [5]. Besides, the “Log APA” value in the data set with Rattus norvegicus [2] is on record as 0.57. Further, the Inhibition (commonly the change of the read-out against control, counted positive when it falls) in the data set on Rattus norvegicus [6] is reported as 11%.
Consider `COc1c(-c2nc(C)c(-c3cccnc3)[nH]2)cc2nc(O)[nH]c2c1Cl`, for which the Retention time in data set [1] is 1.32 min; in data set [3], 1.296 min; in data set [4] it was 1.289 min; in data set [5] it was 1.301 min. Also, the “Log APA” value with Rattus norvegicus [2] came to 0.79. For the same compound, in the data set with Rattus norvegicus [6], the Inhibition stood at 17%.
Regarding `COc1c(-c2nc(C)c(-c3cccnc3)[nH]2)ccc2[nH]c(C)nc12`, the Retention time is 2.79 min in data set [1], 2.56 min in data set [3], 2.43 min in data set [4] and 2.7 min in data set [5]. The “Log APA” value in the data set with Rattus norvegicus [2] worked out at 0.72. In the data set on Rattus norvegicus [6], this compound yielded an Inhibition of 16%.
As for `COc1c(-c2nc(C)c(-c3cccnc3)[nH]2)cc2nc(C)[nH]c2c1Cl`, the Retention time in data set [1] is 4.69 min; in data set [3], 4.05 min; in data set [4], 3.79 min; in data set [5] it was 4.36 min. Also, the “Log APA” value in the data set on Rattus norvegicus [2] is recorded as 1.4. The compound further showed an Inhibition in the data set with Rattus norvegicus [6] of 63%.
As for `COc1cc(OC)c(-c2nc(C)c(-c3cccnc3)[nH]2)cc1NC(C)=O`, the Retention time in data set [1] came out at 2.75 min; in data set [3], 2.5 min; in data set [4] it was 2.41 min; in data set [5], 2.6 min. In addition, the “Log APA” value in the data set with Rattus norvegicus [2] was 0.93. In addition, the Inhibition in the data set with Rattus norvegicus [6] was determined as 24%.
As for `Cc1nc2cc(Cl)c(-c3nc(C)c(-c4cccnc4)[nH]3)cc2[nH]1`, the Retention time in data set [1] is 3.56 min; in data set [3] it was 3.19 min; in data set [4] it was 3 min; in data set [5], 3.41 min. The “Log APA” value in the data set with Rattus norvegicus [2] came to 0.68. The compound further gave an Inhibition with Rattus norvegicus [6] of 15%.
As to `COc1ccccc1-c1nc(C)c(-c2cccnc2)[nH]1`, the Retention time amounted to 4.59 min in data set [1], 3.97 min in data set [3], 3.76 min in data set [4] and 4.21 min in data set [5]. Moreover, the “Log APA” value in the data set with Rattus norvegicus [2] turned out to be 1.1. The Inhibition in the data set on Rattus norvegicus [6] is listed as 49%.
In the case of `COc1cc(NC(C)=O)c([N+](=O)[O-])cc1-c1nc(C)c(-c2cccnc2)[nH]1`, the Retention time in data set [1] turned out to be 10.35 min; in data set [3] it was 8.08 min; in data set [4] it was 7.33 min; in data set [5], 9.08 min. The “Log APA” value in the data set with Rattus norvegicus [2] is 1.5. The compound further yielded an Inhibition in the data set with Rattus norvegicus [6] of 86%.
Regarding `CSc1ccccc1-c1nc(C)c(-c2cccnc2)[nH]1`, the Retention time is given as 7.65 min in data set [1], 6.46 min in data set [3], 6 min in data set [4] and 7.01 min in data set [5]. Also, the “Log APA” value in the data set with Rattus norvegicus [2] was 0.95. In the data set on Rattus norvegicus [6], this compound had an Inhibition of 32%.
In the case of `Cc1[nH]c(-c2ccccc2N)nc1-c1cccnc1`, the Retention time in data set [1] is 3.58 min; in data set [3] it was 3.21 min; in data set [4], 3.07 min; in data set [5], 3.37 min. The “Log APA” value with Rattus norvegicus [2] is 0.8. The Inhibition in the data set with Rattus norvegicus [6] turned out to be 25%.
With `COc1c(-c2nc(C)c(-c3cccnc3)[nH]2)cc(Cl)c2[nH]c(CCC(=O)O)nc12`, the Retention time in data set [1] is listed as 3.68 min; in data set [3] it was 3.27 min; in data set [4], 3.1 min; in data set [5] it was 3.47 min. The “Log APA” value with Rattus norvegicus [2] is 0.4. Further, the Inhibition with Rattus norvegicus [6] is 6%.
As for `CNC(=O)Nc1ccccc1-c1nc(C)c(-c2cccnc2)[nH]1`, the Retention time is on record as 6.34 min in data set [1], 5.35 min in data set [3], 5 min in data set [4] and 5.78 min in data set [5]. Moreover, the “Log APA” value in the data set on Rattus norvegicus [2] worked out at 1.1. Moreover, the Inhibition with Rattus norvegicus [6] worked out at 46%.
As to `Cc1[nH]c(-c2ccccc2Cl)nc1-c1cccnc1`, the Retention time in data set [1] is reported as 8.63 min; in data set [3], 7.17 min; in data set [4], 6.64 min; in data set [5] it was 7.83 min. In the data set on Rattus norvegicus [2], the “Log APA” value worked out at 0.38. The Inhibition in the data set on Rattus norvegicus [6] amounted to 9%.
Consider `Cc1nc2cc(-c3nc(C)c(-c4cccnc4)[nH]3)c(C)cc2[nH]1`, for which the Retention time in data set [1] is 1.3 min; in data set [3], 1.28 min; in data set [4], 1.271 min; in data set [5] it was 1.294 min. Also, in the data set with Rattus norvegicus [2], the “Log APA” value worked out at 0.74. The compound also registered an Inhibition in the data set with Rattus norvegicus [6] of 18%.
With `Cc1[nH]c(-c2ccccc2F)nc1-c1cccnc1`, the Retention time in data set [1] is given as 8.75 min; in data set [3], 7.13 min; in data set [4], 6.57 min; in data set [5] it was 7.84 min. In addition, the “Log APA” value in the data set with Rattus norvegicus [2] is given as 1.4. The same compound yielded an Inhibition in the data set with Rattus norvegicus [6] of 98%.
For the compound `Cc1ccccc1-c1nc(C)c(-c2cccnc2)[nH]1`, the Retention time is given as 5.2 min in data set [1], 4.64 min in data set [3], 4.39 min in data set [4] and 4.92 min in data set [5]. Also, the “Log APA” value in the data set on Rattus norvegicus [2] is listed as 0.18. In the data set with Rattus norvegicus [6], this compound registered an Inhibition of 6%.
With `COC(=O)Nc1ccccc1-c1nc(C)c(-c2cccnc2)[nH]1`, the Retention time in data set [1] is recorded as 8.79 min; in data set [3], 7.27 min; in data set [4], 6.7 min; in data set [5], 7.94 min. The “Log APA” value in the data set on Rattus norvegicus [2] was 1.4. Also, the Inhibition in the data set on Rattus norvegicus [7] was 73%.
With `COc1cc(NC(C)=O)c(Cl)cc1-c1nc(C)c(-c2cccnc2)[nH]1`, the Retention time was determined as 7.95 min in data set [1], 6.32 min in data set [3], 5.78 min in data set [4] and 7.01 min in data set [5]. Also, in the data set with Rattus norvegicus [2], the “Log APA” value was 1.4. The Inhibition with Rattus norvegicus [6] came to 65%.
`COc1cc2[nH]c(C)nc2cc1-c1nc(C)c(-c2cccnc2)[nH]1`: the Retention time in data set [1] worked out at 2.23 min; in data set [3] it was 2.06 min; in data set [4], 1.99 min; in data set [5] it was 2.16 min. Moreover, the “Log APA” value in the data set on Rattus norvegicus [2] worked out at 0.83. In the data set with Rattus norvegicus [6], the Inhibition was determined as 21%.
Consider `COc1c(-c2nc(C)c(-c3cccnc3)[nH]2)cc(Cl)c2[nH]c(C)nc12`, for which the Retention time is 9.36 min in data set [1], 7.24 min in data set [3], 6.52 min in data set [4] and 8.14 min in data set [5]. Moreover, the “Log APA” value in the data set on Rattus norvegicus [2] came to 1.3. Moreover, in the data set on Rattus norvegicus [6], the Inhibition turned out to be 51%.
On to `CCOC(=O)COc1ccccc1-c1nc(C)c(-c2cccnc2)[nH]1`, for which the Retention time in data set [1] came to 9.21 min; in data set [3], 6.57 min; in data set [4], 6.18 min; in data set [5] it was 7.12 min. Moreover, the “Log APA” value in the data set with Rattus norvegicus [2] turned out to be 0.6. Further, in the data set on Rattus norvegicus [6], the Inhibition stood at 12%.
In the case of `CCOc1ccccc1-c1nc(C)c(-c2cccnc2)[nH]1`, the Retention time is recorded as 6.01 min in data set [1], 5.08 min in data set [3], 4.77 min in data set [4] and 5.44 min in data set [5]. Further, the “Log APA” value in the data set with Rattus norvegicus [2] stood at 1.1. In the data set with Rattus norvegicus [6], this compound returned an Inhibition of 45%.

(Values after ChEMBL document CHEMBL1127309, “A novel and useful descriptor for hydrophobicity, partition coefficient micellar-water, and its application to a QSAR study of antiplatelet agents” (J Med Chem, 1994).)
